# Data as given in ChEMBL document CHEMBL4706489, “Hydrogen sulfide releasing oridonin derivatives induce apoptosis through extrinsic and intrinsic pathways” (Eur J Med Chem, 2020).
# Calls of active or inactive are those of the source. The calls are words filed in the database; no cut-off is given here.
# Tests used:
# [1] = tested on: K562; assay: Induction of cell cycle arrest in human K562 cells assessed as accumulation at S phase at 1 uM after 48 hrs by propidium iodide staining based flow cytometric analysis (reference value: 44.73 to 45.96%); assay type: functional
# [2] = tested on: HepG2; assay: Induction of apoptosis in human HepG2 cells assessed as necrotic cells at 2 uM after 48 hrs by annexin V FITC and propidium iodide staining based flow cytometric analysis (reference value: 0.89%); assay type: functional
# [3] = tested on: K562; assay: Induction of apoptosis in human K562 cells assessed as necrotic cells at 0.5 uM after 48 hrs by annexin V FITC and propidium iodide staining based flow cytometric analysis (reference value: 0.69%); assay type: functional
# [4] = tested on: HepG2; assay: Induction of mitochondrial membrane potential loss in human HepG2 cells after 48 hrs by JC1 staining based flow cytometric analysis; assay type: functional, cell-based; details: dose 0.5-2 µM
# Summary of the method: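 K562 and HepG2 cells in 6-well plates were exposed for 48 h at 0, 0.50, 1.0 and 2.0 µM, with DMSO vehicle control. After trypsinization, cells were stained with JC-1 (0.5 mg/mL) at 37 °C in darkness for 30 min, then washed with PBS. Membrane potential was read by flow cytometry. Mean ± SD, three independent experiments.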
# [5] = Selectivity ratio of IC50 for cytotoxicity against human PBMC cells to IC50 for antiproliferative activity against human HepG2 cells; assay type: toxicity, cell-based; details: read-out: Ratio IC50
# [6] = tested on: HepG2; assay: Induction of cell cycle arrest in human HepG2 cells assessed as accumulation at S phase at 0.5 uM after 48 hrs by propidium iodide staining based flow cytometric analysis (reference value: 33.22 to 33.58%); assay type: functional
# [7] = Selectivity ratio of IC50 for cytotoxicity against human PBMC cells to IC50 for antiproliferative activity against human K562 cells; assay type: toxicity, cell-based; details: read-out: Ratio IC50
# [8] = tested on: HepG2; assay: Induction of cell cycle arrest in human HepG2 cells assessed as accumulation at S phase at 1 uM after 48 hrs by propidium iodide staining based flow cytometric analysis (reference value: 33.22 to 33.58%); assay type: functional
# [9] = tested on: HepG2; assay: Induction of apoptosis in human HepG2 cells assessed as viable cells at 1 uM after 48 hrs by annexin V FITC and propidium iodide staining based flow cytometric analysis (reference value: 93.5%); assay type: functional; details: read-out: Activity
# [10] = tested on: K562; assay: Induction of apoptosis in human K562 cells assessed as late apoptotic cells at 2 uM after 48 hrs by annexin V FITC and propidium iodide staining based flow cytometric analysis (reference value: 0.42%); assay type: functional
# [11] = tested on: K562; assay: Induction of apoptosis in human K562 cells assessed as down regulation of procaspase-3 at 1 uM after 24 hrs by chemiluminescence based apoptosis array method; assay type: functional, cell-based
# Summary of the method: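 K562 cells were treated with 1 test agent for 24 h. Diluted total-cell lysates were applied to a human apoptosis antibody array covering 35 apoptosis-related proteins for 24 h. Unbound protein was washed off, and arrays were probed with a biotinylated detection antibody for 1 h. Relative expression was read from chemiluminescent signal by digital imaging.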
compound,measurement,setting,value
C=C1C(=O)[C@]23[C@H](OC(=O)CCC(=O)OCCCCCCOc4ccc(-c5cc(=S)ss5)cc4)[C@H]1CC[C@H]2[C@@]12CO[C@@]3(O)[C@@H](O)[C@@H]1C(C)(C)CC[C@@H]2OC(C)=O,Activity,[1],55.54%
same,Activity,[2],4.42%
same,Activity,[3],1.1%
same,Activity,[4],Dose-dependent effect
same,selectivity ratio,[5],20
same,Activity,[6],31.41%
same,selectivity ratio,[7],20
same,Activity,[8],27.19%
same,viability at 1 µM,[9],60.5%
same,Activity,[10],27.29%
same,Activity,[11],Active
